Legend:
Format in all cases: ADME, organism-based
Stomach [1] = assay: Biodistribution in ddY mouse stomach assessed per gram of tissue at 14.8 kBq, iv after 360 mins; conditions: in vivo, 6 h
Outline: (§1)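 Radioiodinated tracer (14.8 kBq) injected via tail vein into male ddY mice (6 weeks, 30–35 g). Organs removed at set times after injection, weighed and gamma-counted; uptake expressed as % injected dose per gram tissue, mean ± SD, n = 5–6.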

Liver [2] = assay: Biodistribution in ddY mouse liver assessed per gram of tissue at 148 kBq, iv after 180 mins in presence of 50 mg/kg, iv of cyclosporin A administered 30 mins before compound challenge (reference value: 16.20 +/- 1.34 %); design: dose 50 mg/kg, route intravenous; conditions: in vivo, 3 h
Brain [3] = assay: Biodistribution in ddY mouse brain assessed per gram of tissue at 148 kBq, iv after 180 mins in presence of 50 mg/kg, iv of cyclosporin A administered 30 mins before compound challenge (reference value: 0.50 +/- 0.04 %); design: dose 50 mg/kg, route intravenous; conditions: in vivo, 3 h
Liver [4] = assay: Biodistribution in ddY mouse liver assessed per gram of tissue at 14.8 kBq, iv after 180 mins; conditions: in vivo, 3 h
Outline: (§2)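 Killed at set times after injection; organs and blood removed, weighed, gamma counted. Data as % injected dose per gram tissue, mean SD, n = 5–6.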

Kidney = assay: Biodistribution in ddY mouse kidney assessed per gram of tissue at 14.8 kBq, iv after 180 mins; conditions: in vivo, 3 h; outline: as §2
Stomach [5] = assay: Biodistribution in ddY mouse stomach assessed per gram of tissue at 14.8 kBq, iv after 180 mins; conditions: in vivo, 3 h; outline: as §1
Pancreas [6] = assay: Biodistribution in ddY mouse pancreas assessed per gram of tissue at 14.8 kBq, iv after 180 mins; conditions: in vivo, 3 h; outline: as §1
Heart [7] = assay: Biodistribution in ddY mouse heart assessed per gram of tissue at 14.8 kBq, iv after 180 mins; conditions: in vivo, 3 h; outline: as §2
Lung [8] = assay: Biodistribution in ddY mouse lung assessed per gram of tissue at 14.8 kBq, iv after 180 mins; conditions: in vivo, 3 h; outline: as §1
Brain [9] = assay: Biodistribution in ddY mouse brain assessed per gram of tissue at 14.8 kBq, iv after 180 mins; conditions: in vivo, 3 h; outline: as §2
Spleen [10] = assay: Biodistribution in ddY mouse spleen assessed per gram of tissue at 14.8 kBq, iv after 0.5 mins; conditions: in vivo; outline: as §1
Heart [11] = assay: Biodistribution in ddY mouse heart assessed per gram of tissue at 14.8 kBq, iv after 0.5 mins; conditions: in vivo; outline: as §2
Lung [12] = assay: Biodistribution in ddY mouse lung assessed per gram of tissue at 14.8 kBq, iv after 0.5 mins; conditions: in vivo; outline: as §1
Stomach [13] = assay: Biodistribution in ddY mouse stomach assessed per gram of tissue at 14.8 kBq, iv after 5 mins; conditions: in vivo; outline: as §1
Heart [14] = assay: Biodistribution in ddY mouse heart assessed per gram of tissue at 14.8 kBq, iv after 5 mins; conditions: in vivo; outline: as §2
Lung [15] = assay: Biodistribution in ddY mouse lung assessed per gram of tissue at 14.8 kBq, iv after 5 mins; conditions: in vivo; outline: as §1
Brain [16] = assay: Biodistribution in ddY mouse brain assessed per gram of tissue at 14.8 kBq, iv after 5 mins; conditions: in vivo; outline: as §2
Liver [17] = assay: Biodistribution in ddY mouse liver assessed per gram of tissue at 14.8 kBq, iv after 30 mins; conditions: in vivo, 0.5 h; outline: as §2
Spleen [18] = assay: Biodistribution in ddY mouse spleen assessed per gram of tissue at 14.8 kBq, iv after 30 mins; conditions: in vivo, 0.5 h; outline: as §1
Pancreas [19] = assay: Biodistribution in ddY mouse pancreas assessed per gram of tissue at 14.8 kBq, iv after 30 mins; conditions: in vivo, 0.5 h; outline: as §1
Heart [20] = assay: Biodistribution in ddY mouse heart assessed per gram of tissue at 14.8 kBq, iv after 30 mins; conditions: in vivo, 0.5 h; outline: as §2
Blood = assay: Biodistribution in ddY mouse blood assessed per gram of tissue at 14.8 kBq, iv after 60 mins; conditions: in vivo, 1 h; outline: as §2
Intestine = assay: Biodistribution in ddY mouse intestine assessed per gram of tissue at 14.8 kBq, iv after 60 mins; conditions: in vivo, 1 h; outline: as §2
Stomach [21] = assay: Biodistribution in ddY mouse stomach assessed per gram of tissue at 14.8 kBq, iv after 60 mins; conditions: in vivo, 1 h; outline: as §1
Lung [22] = assay: Biodistribution in ddY mouse lung assessed per gram of tissue at 14.8 kBq, iv after 60 mins; conditions: in vivo, 1 h; outline: as §1
Brain [23] = assay: Biodistribution in ddY mouse brain assessed per gram of tissue at 14.8 kBq, iv after 60 mins; conditions: in vivo, 1 h; outline: as §2

Drug uptake (Stomach [1]): 2.17 % ID/g
Drug uptake (Liver [2]): 15.2 % ID/g
Drug uptake (Brain [3]): 0.66 % ID/g
Drug uptake (Liver [4]): 32.22 % ID/g
Drug uptake (Kidney): 7.74 % ID/g
Drug uptake (Stomach [5]): 2.51 % ID/g
Drug uptake (Pancreas [6]): 6.53 % ID/g
Drug uptake (Heart [7]): 1.58 % ID/g
Drug uptake (Lung [8]): 4.75 % ID/g
Drug uptake (Brain [9]): 0.56 % ID/g
Drug uptake (Spleen [10]): 0.5 % ID/g
Drug uptake (Heart [11]): 1.47 % ID/g
Drug uptake (Lung [12]): 6.6 % ID/g
Drug uptake (Stomach [13]): 1.93 % ID/g
Drug uptake (Heart [14]): 5.39 % ID/g
Drug uptake (Lung [15]): 14.48 % ID/g
Drug uptake (Brain [16]): 0.42 % ID/g
Drug uptake (Liver [17]): 28.99 % ID/g
Drug uptake (Spleen [18]): 5.91 % ID/g
Drug uptake (Pancreas [19]): 6.1 % ID/g
Drug uptake (Heart [20]): 2.31 % ID/g
Drug uptake (Blood): 0.75 % ID/g
Drug uptake (Intestine): 2.35 % ID/g
Drug uptake (Stomach [21]): 2.16 % ID/g
Drug uptake (Lung [22]): 7.54 % ID/g
Drug uptake (Brain [23]): 0.48 % ID/g
Structure (SMILES): Oc1ccc2nc(CN3CCC(Cc4ccc([125I])cc4)CC3)[nH]c2c1
